In ChEMBL document CHEMBL1125490, “3'-Spiro nucleosides, a new class of specific human immunodeficiency virus type 1 inhibitors: synthesis and antiviral activity of [2'-5'-bis-O-(tert-butyldimethylsilyl)-beta-D-xylo- and -ribofuranose]-3'-spiro-5"-[4"-amino-1",2"-oxathiole 2",2"-dioxide] (TSAO) pyrimidine nucleosides” (J Med Chem, 1992):
≈ marks a conversion by molar mass, not a printed value.

Columns and labels:
[1] = system: Human immunodeficiency virus 1; assay: Concentration required to inhibit HIV-1 induced cytopathicity in human MT-4 lymphocyte cells.; type: functional, organism-based
Method in brief: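 MT-4 cells at 5 × 10⁵/mL were infected with HIV-1 at 100 CCID₅₀ per mL of cell suspension, then mixed 1:1 with serial dilutions of compound. After 5 days, viable cells were counted by trypan blue staining. EC₅₀ was the concentration giving 50% protection against virus-induced loss of viable cells. Values are means of at least three to five independent experiments.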

[2] = system: MT4; assay: Concentration required to reduce human MT-4 cell viability by 50%.; type: functional
Method in brief: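 Mock-infected MT-4 cells were cultured 5 days with serial dilutions of compound, and viable cells were counted by trypan blue staining. CC₅₀ was the concentration reducing viable cell number by 50%. Values are means of at least three to five independent experiments.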

[3] = system: MT4; assay: Ratio of effective concentration to that of cytotoxic concentration against HIV-1 induced cytopathogenicity in MT-4 cells; type: functional
[4] = Human immunodeficiency virus 1, Lymphocyte, read-out: EC50
[5] = Homo sapiens, MT4, read-out: CC50

Cc1cn([C@@H]2O[C@H](CO[Si](C)(C)C(C)(C)C)[C@@]3(OS(=O)(=O)C=C3N)[C@H]2O[Si](C)(C)C(C)(C)C)c(=O)[nH]c1=O gave an EC50 [1, 4] of 0.034 µg/mL (≈ 0.0576 µM) and a CC50 [2, 5] of 7.7 µg/mL (≈ 13.1 µM).

For Cc1cn([C@@H]2O[C@H](CO[Si](C)(C)C(C)(C)C)[C@]3(OS(=O)(=O)C=C3N)[C@H]2O[Si](C)(C)C(C)(C)C)c(=O)[nH]c1=O, the EC50 [1, 4] was over 4 µg/mL, the CC50 [2, 5] was 18 µg/mL (≈ 30.5 µM) and the Selectivity index [3] was under 4.5.

Cc1cn([C@@H]2O[C@H](CO[Si](C)(C)C(C)(C)C)[C@@](C#N)(OS(C)(=O)=O)[C@H]2O[Si](C)(C)C(C)(C)C)c(=O)[nH]c1=O gave an EC50 [1, 4] of over 1.6 µg/mL, a CC50 [2, 5] of 4.3 µg/mL (≈ 7.29 µM) and a Selectivity index [3] of under 2.7.

Work on NC1=CS(=O)(=O)O[C@]12[C@@H](CO)O[C@@H](n1ccc(=O)[nH]c1=O)[C@@H]2O yielded an EC50 [1, 4] of over 80 µg/mL, a CC50 [2, 5] of 320 µg/mL (≈ 921 µM) and a Selectivity index [3] of under 4.

Work on Cc1cn([C@H]2C[C@]3(OS(=O)(=O)C=C3N)[C@@H](CO[Si](C)(C)C(C)(C)C)O2)c(=O)[nH]c1=O yielded an EC50 [1, 4] of over 0.8 µg/mL, a CC50 [2, 5] of 1.5 µg/mL (≈ 3.26 µM) and a Selectivity index [3] of under 1.9.

Cc1cn([C@@H]2O[C@H](CO[Si](C)(C)C(C)(C)C)[C@@]3(OS(=O)(=O)C=C3N)[C@H]2O)c(=O)[nH]c1=O showed an EC50 [1, 4] of over 20 µg/mL, a CC50 [2, 5] of 45 µg/mL (≈ 94.6 µM) and a Selectivity index [3] of under 2.2.

CC(C)(C)[Si](C)(C)O[C@H]1[C@H](n2ccc(=O)[nH]c2=O)O[C@H](CO)[C@]12OS(=O)(=O)C=C2N was tested, and the EC50 [1, 4] was over 100 µg/mL, the CC50 [2, 5] was 221 µg/mL (≈ 479 µM) and the Selectivity index [3] was under 2.

Work on Cc1cn([C@@H]2O[C@H](CO)[C@@]3(OS(=O)(=O)C=C3N)[C@H]2O[Si](C)(C)C(C)(C)C)c(=O)[nH]c1=O yielded an EC50 [1, 4] of over 40 µg/mL, a CC50 [2, 5] of 106 µg/mL (≈ 223 µM) and a Selectivity index [3] of under 2.6.

For CC(=O)Nc1ccn([C@@H]2O[C@H](CO[Si](C)(C)C(C)(C)C)[C@]3(OS(=O)(=O)C=C3N)[C@H]2O[Si](C)(C)C(C)(C)C)c(=O)n1, the EC50 [1, 4] was over 4 µg/mL, the CC50 [2, 5] was 7.1 µg/mL (≈ 11.5 µM) and the Selectivity index [3] was under 1.8.

With Cc1cn([C@@H]2O[C@H](CO)[C@@]3(OS(=O)(=O)C=C3N)[C@H]2O)c(=O)[nH]c1=O the EC50 [1, 4] was over 100 µg/mL and the CC50 [2, 5] was over 100 µg/mL.

In the case of CC(=O)Nc1ccn([C@@H]2O[C@H](CO[Si](C)(C)C(C)(C)C)[C@@]3(OS(=O)(=O)C=C3N)[C@H]2O[Si](C)(C)C(C)(C)C)c(=O)n1, the EC50 [1, 4] is reported as 0.097 µg/mL (≈ 0.157 µM), the CC50 [2, 5] is reported as 7.5 µg/mL (≈ 12.2 µM) and the Selectivity index [3] is reported as 77.

Cc1cn([C@@H]2O[C@H](CO)[C@]3(OS(=O)(=O)C=C3N)[C@H]2O)c(=O)[nH]c1=O gave an EC50 [1, 4] of over 500 µg/mL, a CC50 [2, 5] of over 500 µg/mL and a Selectivity index [3] of under 1.

CC(C)=CCN1Cc2cccc3[nH]c(=S)n(c23)C[C@@H]1C gave an EC50 [1, 4] of 0.021 µg/mL (≈ 0.0731 µM), a CC50 [2, 5] of over 20 µg/mL and a Selectivity index [3] of over 952.

CC(C)(C)[Si](C)(C)OC[C@H]1O[C@@H](n2ccc(=O)[nH]c2=O)[C@H](O[Si](C)(C)C(C)(C)C)C12OS(=O)(=O)C=C2N (stereo in doubt; 11b) was tested, and the EC50 ([1]; lymphocyte) was over 1.6 µg/mL, the CC50 [2] was 3.1 µg/mL (≈ 5.38 µM) and the Selectivity index [3] was under 2.

With CC(C)(C)[Si](C)(C)OC[C@H]1O[C@@H](n2ccc(=O)[nH]c2=O)[C@H](O[Si](C)(C)C(C)(C)C)C12OS(=O)(=O)C=C2N (stereo in doubt; 12b) the EC50 ([1]; lymphocyte) was 0.114 µg/mL (≈ 0.198 µM), the CC50 [2] was 8.3 µg/mL (≈ 14.4 µM) and the Selectivity index [3] was 73.

Cc1c(Sc2ccccc2)n(COCCO)c(=O)[nH]c1=O [HEPT] showed an EC50 [1, 4] of 5.5 µg/mL (≈ 17.8 µM), a CC50 [2, 5] of over 200 µg/mL and a Selectivity index [3] of over 36.

Work on Cc1ccnc2c1NC(=O)c1cccnc1N2C1CC1 [NEVIRAPINE] yielded an EC50 [1, 4] of 0.038 µg/mL (≈ 0.143 µM), a CC50 [2, 5] of over 20 µg/mL and a Selectivity index [3] of over 526.
